Laboratory results: ChEMBL document CHEMBL1130034, “Dual metalloprotease inhibitors: mercaptoacetyl-based fused heterocyclic dipeptide mimetics as inhibitors of angiotensin-converting enzyme and neutral endopeptidase” (J Med Chem, 1997)

What was measured:
[1] = test system: Rattus norvegicus; test: % inhibition of AI pressor response at 30 minutes after intravenous administration of 0.5 micro mol/kg of compound in rat; format: functional
How it was run: (§1)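 Normotensive rats given intravenous angiotensin I challenges to raise mean arterial pressure. Compound dosed intravenously at 0.5 μmol/kg. Pressor response measured before dosing (control) and at set times afterward. Percent change from the control response taken as % inhibition. Maximal response usually seen about 2 min after dosing.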

[2] = test system: Rattus norvegicus; test: % inhibition of AI pressor response at 60 minutes after intravenous administration of 0.5 micro mol/kg of compound in rat; format: functional; how it was run: as §1
[3] = test system: Rattus norvegicus; test: % inhibition of AI pressor response at 2 minutes after intravenous administration of 0.5 micro mol/kg of compound in rat; format: functional; how it was run: as §1
[4] = target: T1, Angiotensin-converting enzyme (Oryctolagus cuniculus, UniProt P12822); test: In vitro inhibition of ACE (Angiotensin I converting enzyme) isolated from rabbit lung extract; details: read-out: I50
T1 sequence (P12822 whole entry): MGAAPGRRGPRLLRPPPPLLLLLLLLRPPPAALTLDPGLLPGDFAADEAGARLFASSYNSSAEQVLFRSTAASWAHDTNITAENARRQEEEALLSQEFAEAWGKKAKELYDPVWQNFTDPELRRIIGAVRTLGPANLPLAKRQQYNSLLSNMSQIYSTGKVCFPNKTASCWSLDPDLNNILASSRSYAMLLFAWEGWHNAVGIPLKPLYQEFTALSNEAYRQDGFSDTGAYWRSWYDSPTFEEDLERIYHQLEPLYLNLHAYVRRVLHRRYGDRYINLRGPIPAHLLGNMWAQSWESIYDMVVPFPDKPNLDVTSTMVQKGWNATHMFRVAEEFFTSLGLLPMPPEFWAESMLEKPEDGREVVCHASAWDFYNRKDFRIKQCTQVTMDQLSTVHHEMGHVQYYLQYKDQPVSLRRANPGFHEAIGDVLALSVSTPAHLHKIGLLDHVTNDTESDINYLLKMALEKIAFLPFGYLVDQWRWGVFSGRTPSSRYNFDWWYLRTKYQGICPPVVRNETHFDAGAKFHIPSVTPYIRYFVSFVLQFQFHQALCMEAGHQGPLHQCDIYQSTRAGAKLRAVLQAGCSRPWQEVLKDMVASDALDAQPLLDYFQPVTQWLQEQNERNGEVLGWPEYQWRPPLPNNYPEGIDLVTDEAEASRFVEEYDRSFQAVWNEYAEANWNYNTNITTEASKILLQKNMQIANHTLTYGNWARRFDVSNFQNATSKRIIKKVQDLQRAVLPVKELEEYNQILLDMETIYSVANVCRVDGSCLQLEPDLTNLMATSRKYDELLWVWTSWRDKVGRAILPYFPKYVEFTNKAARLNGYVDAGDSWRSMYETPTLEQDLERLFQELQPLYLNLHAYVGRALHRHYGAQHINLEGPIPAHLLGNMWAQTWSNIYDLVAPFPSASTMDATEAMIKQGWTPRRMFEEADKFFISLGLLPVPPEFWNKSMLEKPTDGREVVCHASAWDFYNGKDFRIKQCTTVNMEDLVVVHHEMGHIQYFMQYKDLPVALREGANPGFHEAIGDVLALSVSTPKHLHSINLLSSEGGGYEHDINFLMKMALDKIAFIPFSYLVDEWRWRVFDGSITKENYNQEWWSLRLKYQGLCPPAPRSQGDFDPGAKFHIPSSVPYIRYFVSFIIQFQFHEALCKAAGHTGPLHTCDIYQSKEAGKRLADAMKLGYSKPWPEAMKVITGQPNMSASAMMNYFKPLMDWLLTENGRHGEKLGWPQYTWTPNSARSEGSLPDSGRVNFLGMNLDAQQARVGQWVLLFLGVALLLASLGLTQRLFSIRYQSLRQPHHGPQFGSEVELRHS
How it was run: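 Enzyme source is rabbit lung extract; substrate hippuryl-L-histidyl-L-leucine (HHL); I50 reported.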

[5] = test system: Rattus norvegicus; test: 50% inhibition of the AI pressor response in normotensive rat after intravenous administration at a dose 0.5 umol/kg; format: functional
[6] = target: T2, Neprilysin (Rattus norvegicus, UniProt P07861); test: In vitro inhibition of neutral endopeptidase purified from rat kidney using fluorimetry assay; details: read-out: I50
T2 sequence (P07861 whole entry): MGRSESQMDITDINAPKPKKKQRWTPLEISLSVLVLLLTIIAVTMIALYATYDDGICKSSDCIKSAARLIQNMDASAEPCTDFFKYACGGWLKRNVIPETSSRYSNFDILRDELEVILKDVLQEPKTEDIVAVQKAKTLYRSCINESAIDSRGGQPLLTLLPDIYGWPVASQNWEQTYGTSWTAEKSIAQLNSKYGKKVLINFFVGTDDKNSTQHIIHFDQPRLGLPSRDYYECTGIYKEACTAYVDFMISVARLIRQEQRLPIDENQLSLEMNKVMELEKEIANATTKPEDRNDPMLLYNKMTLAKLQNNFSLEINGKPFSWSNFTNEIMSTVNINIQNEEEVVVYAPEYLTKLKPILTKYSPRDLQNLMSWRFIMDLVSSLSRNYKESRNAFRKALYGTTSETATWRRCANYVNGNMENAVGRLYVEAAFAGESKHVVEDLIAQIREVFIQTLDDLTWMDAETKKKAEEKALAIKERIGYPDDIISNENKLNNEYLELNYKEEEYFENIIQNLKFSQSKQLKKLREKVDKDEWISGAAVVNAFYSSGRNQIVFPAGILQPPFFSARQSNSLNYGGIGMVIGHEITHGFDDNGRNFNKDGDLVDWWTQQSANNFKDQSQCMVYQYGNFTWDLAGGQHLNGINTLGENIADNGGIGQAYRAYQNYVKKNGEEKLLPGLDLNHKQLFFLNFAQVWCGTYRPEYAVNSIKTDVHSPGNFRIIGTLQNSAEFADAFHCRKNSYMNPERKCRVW
How it was run: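 Enzyme from purified rat kidney; fluorometric read-out with dansyl-Gly-Phe-Arg as substrate; I50 reported.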

[7] = test system: Rattus norvegicus; test: % inhibition of AI pressor response at 120 minutes after intravenous administration of 0.5 micro mol/kg of compound in rat; format: functional; how it was run: as §1
[8] = test system: Rattus norvegicus; test: Decreased Mean arterial pressure (MAP) in rat after single oral dose of 30 umol/kg; format: functional, Artery
How it was run: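 Conscious sodium-depleted spontaneously hypertensive rats, n = 7 per group. Single oral dose of 30 μmol/kg (~12 mg/kg); vehicle 5% NaHCO3. Mean arterial pressure followed as change from pre-dose baseline over 24 h.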

SMILES	IC50 [4]	IC50 [6]	Inhibition [1]	Inhibition [2]	Inhibition [3]	ED50 [5]	Inhibition [7]	MAP [8]
O=C(N[C@H]1CCC[C@H]2CC[C@@H](C(=O)O)N2C1=O)[C@@H](S)Cc1ccccc1	–	–	34%	3%	75%	–	–	–
CCC(=O)O[C@@H](O[P@](=O)(CCCCc1ccccc1)CC(=O)N1C[C@H](C2CCCCC2)C[C@H]1C(=O)O)C(C)C [FOSINOPRIL]	–	–	–	–	–	–	–	20 mmHg
O=C(N[C@H]1CCC[C@H]2CCC[C@@H](C(=O)O)N2C1=O)[C@@H](S)Cc1ccccc1	–	–	65%	35%	71%	–	11%	–
CCOC(C)=O.O=C(N[C@H]1CCO[C@H]2CCC[C@@H](C(=O)O)N2C1=O)[C@@H](S)Cc1ccccc1	8 nM	9 nM	3%	–	83%	0.05 µmol/kg	–	–

Further lines, with some results ahead:

IC50 [4]	IC50 [6]	SMILES	Inhibition [1]	Inhibition [2]	Inhibition [3]	ED50 [5]	Inhibition [7]	MAP [8]
5 nM	42 nM	CCOC(C)=O.O=C(N[C@H]1CS[C@H]2CCC[C@@H](C(=O)O)N2C1=O)[C@@H](S)Cc1ccccc1	3%	–	78%	0.23 µmol/kg	–	–
5 nM	8 nM	O=C(N[C@H]1CCS[C@H]2CCC[C@@H](C(=O)O)N2C1=O)[C@@H](S)Cc1ccccc1 [OMAPATRILAT]	66%	60%	76%	0.07 µmol/kg	58%	40 mmHg
4 nM	4 nM	O=C(N[C@H]1CCS[C@H]2CC[C@@H](C(=O)O)N2C1=O)[C@@H](S)Cc1ccccc1	76%	60%	82%	0.03 µmol/kg	25%	–
7 nM	26 nM	O=C(N[C@H]1CCO[C@H]2CC[C@@H](C(=O)O)N2C1=O)[C@@H](S)Cc1ccccc1	63%	3%	79%	0.06 µmol/kg	–	–
